Source: the array DNA melting data of Ke et al. (doi:10.1101/2024.01.08.574731)

Assays:
[1] = melting temperature; fluorescence melt of hairpins on a sequencing array, two-state fit, raised by 9.35 °C to match UV melts; conditions: sodium 0.088 M
In short: (§1)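 Hairpins were imaged by Cy3 fluorescence on a sequenced MiSeq flow cell with annealed Cy3 and quencher oligos, in 50 mM Na-HEPES pH 8.0, 25 mM NaCl, in 2.5 °C steps up to 60 °C. Bootstrapped two-state fits of normalised signals gave melting temperature and folding enthalpy. Four replicates were combined by inverse variance, and fitted temperatures were raised by 9.35 °C to match UV melts.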

[2] = folding enthalpy; higher = less favourable; fluorescence melt of hairpins on a sequencing array, two-state fit; conditions: sodium 0.088 M
In short: as §1

## GAACTGGGAAACCAGTCC (.(((((....))))).)
[1]
  Tm: 37.3 °C
[2]
  folding enthalpy: -14.1 kcal/mol

## GAACTTGGAAACAAGCTC ((.((((....)))).))
[1]
  Tm: 33.8 °C
[2]
  folding enthalpy: -27.1 kcal/mol

## GAACTTGGAAACAAGTCC (.(((((....))))).)
[1]
  Tm: 36 °C
[2]
  folding enthalpy: -16.4 kcal/mol

## GAACTTGGAAACAGGTTC ((((.((....)).))))
[1]
  Tm: 41 °C
[2]
  folding enthalpy: -32.2 kcal/mol

## GAAGAACGAAAGTTTTTC (((.(((....))).)))
[1]
  Tm: 36 °C
[2]
  folding enthalpy: -28.8 kcal/mol

## GAAGAAGAAATTCTTC ((((((....))))))
[1]
  Tm: 38.1 °C
[2]
  folding enthalpy: -18.5 kcal/mol

## GAAGAAGCGAAAGCTTTC (((..(((....))))))
[1]
  Tm: 30.1 °C
[2]
  folding enthalpy: -9.3 kcal/mol

## GAAGACCGAAAGGTGTTC (((.(((....))).)))
[1]
  Tm: 52 °C
[2]
  folding enthalpy: -33 kcal/mol

## GAAGACGAAAGTCCGTTC ((((((....)))..)))
[1]
  Tm: 27.6 °C
[2]
  folding enthalpy: -8.8 kcal/mol

## GAAGACGAAAGTCGTTTC ((((((....)))..)))
[1]
  Tm: 35.3 °C
[2]
  folding enthalpy: -12.1 kcal/mol

## GAAGACGCGAAAGCGTTC (((..(((....))))))
[1]
  Tm: 32.1 °C
[2]
  folding enthalpy: -7.5 kcal/mol

## GAAGAGAAATCTTC (((((....)))))
[1]
  Tm: 30.6 °C
[2]
  folding enthalpy: -10.9 kcal/mol

## GAAGATGGAAACATTTTC (((.(((....))).)))
[1]
  Tm: 30.4 °C
[2]
  folding enthalpy: -21.9 kcal/mol

## GAAGCCGAAAGGCAGTTC ((((((....)))..)))
[1]
  Tm: 30 °C
[2]
  folding enthalpy: -9.04 kcal/mol

## GAAGCCGAAAGGCATTTC ((((((....)))..)))
[1]
  Tm: 25.9 °C
[2]
  folding enthalpy: -6.75 kcal/mol

## GAAGCCGAAAGGCCCTTC ((((((....)))..)))
[1]
  Tm: 31.3 °C
[2]
  folding enthalpy: -11.8 kcal/mol

## GAAGCCGAAAGGCTCTTC ((((((....)))..)))
[1]
  Tm: 56.6 °C
[2]
  folding enthalpy: -20.8 kcal/mol

## GAAGCCGGAAACGACTTC ((((.((....)).))))
[1]
  Tm: 46 °C
[2]
  folding enthalpy: -34.4 kcal/mol

## GAAGCCGGAAACGGTTTC (((.(((....))).)))
[1]
  Tm: 49.9 °C
[2]
  folding enthalpy: -40.2 kcal/mol

## GAAGCTGGAAACAGCTTC (((((((....)))))))
[1]
  Tm: 62.7 °C
[2]
  folding enthalpy: -40.9 kcal/mol

## GAAGGACGAAAGTCTTC (((.(((....))))))
[1]
  Tm: 39.8 °C
[2]
  folding enthalpy: -14.7 kcal/mol

## GAAGGAGGAAACTCCTCC (.(((((....))))).)
[1]
  Tm: 40.9 °C
[2]
  folding enthalpy: -12.7 kcal/mol

## GAAGGAGGAAACTCTTTC (((.(((....))).)))
[1]
  Tm: 31.6 °C
[2]
  folding enthalpy: -20.7 kcal/mol

## GAAGGAGGAAACTTCTTC ((((.((....)).))))
[1]
  Tm: 46.8 °C
[2]
  folding enthalpy: -35.7 kcal/mol

## GAAGGCGAAAGCCAATTC ((((((....)))..)))
[1]
  Tm: 39.5 °C
[2]
  folding enthalpy: -11.2 kcal/mol

## GAAGGCGAAAGCCAGTTC ((((((....)))..)))
[1]
  Tm: 29.7 °C
[2]
  folding enthalpy: -10.2 kcal/mol

## GAAGGCGGAAACGCCCTC ((.((((....)))).))
[1]
  Tm: 35.1 °C
[2]
  folding enthalpy: -8.85 kcal/mol

## GAAGGCGGAAACGCCTCC (.(((((....))))).)
[1]
  Tm: 42.3 °C
[2]
  folding enthalpy: -8.57 kcal/mol

## GAAGGGCCGAAAGGCTTC (((..(((....))))))
[1]
  Tm: 23 °C
[2]
  folding enthalpy: -7.08 kcal/mol

## GAAGGGCGAAAGCCGTTC (((.(((....))).)))
[1]
  Tm: 56.6 °C
[2]
  folding enthalpy: -22.7 kcal/mol

## GAAGGGCGAAAGCCTTTC (((.(((....))).)))
[1]
  Tm: 49.4 °C
[2]
  folding enthalpy: -17.9 kcal/mol

## GAAGGGGCGAAAGCCTTC (((..(((....))))))
[1]
  Tm: 35.2 °C
[2]
  folding enthalpy: -9.14 kcal/mol

## GAAGGTGAAAACCTTC ((((((....))))))
[1]
  Tm: 57.2 °C
[2]
  folding enthalpy: -28.7 kcal/mol

## GAAGTAGAAATACTTC ((((((....))))))
[1]
  Tm: 42.5 °C
[2]
  folding enthalpy: -26.5 kcal/mol

## GAAGTCCGAAAGGATTC (((.(((....))))))
[1]
  Tm: 33.8 °C
[2]
  folding enthalpy: -14.1 kcal/mol

## GAAGTCGAAAGACTTC ((((((....))))))
[1]
  Tm: 65.7 °C
[2]
  folding enthalpy: -34.2 kcal/mol

## GAAGTCGGAAACGACTCC (.(((((....))))).)
[1]
  Tm: 41.3 °C
[2]
  folding enthalpy: -13.2 kcal/mol

## GAAGTCGGAAACGATTTC (((.(((....))).)))
[1]
  Tm: 44.2 °C
[2]
  folding enthalpy: -30.6 kcal/mol

## GAAGTCGGAAACGGTTTC (((..((....))..)))
[1]
  Tm: 28.4 °C
[2]
  folding enthalpy: -8.25 kcal/mol

## GAATAAGGAAACTTATTC (((((((....)))))))
[1]
  Tm: 44.6 °C
[2]
  folding enthalpy: -33.5 kcal/mol

## GAATACACGAAAGTGTTC (((..(((....))))))
[1]
  Tm: 27.3 °C
[2]
  folding enthalpy: -13.4 kcal/mol

## GAATACCGAAAGGTCTTC (((.(((....))).)))
[1]
  Tm: 36.7 °C
[2]
  folding enthalpy: -24.1 kcal/mol

## GAATACCGAAAGGTTTC (((.(((....))))))
[1]
  Tm: 39.2 °C
[2]
  folding enthalpy: -16.5 kcal/mol

## GAATACGAAAGTAGATTC ((((((....)))..)))
[1]
  Tm: 29.1 °C
[2]
  folding enthalpy: -20.3 kcal/mol

## GAATACGGAAACGTATTC (((((((....)))))))
[1]
  Tm: 55.7 °C
[2]
  folding enthalpy: -36.5 kcal/mol
